# Screening results: PubChem, The Scripps Research Institute Molecular Screening Center
# In the library only some 1.9% were active in any assay of this set; here they are far more common.
# CHRM4 antagonist: antagonists of human muscarinic M4 receptor (CHRM4) | inhibition, % at 3 µM | CHO-hM4 cells, ACh EC80, Fluo-8 calcium fluorescence | AID 624125 | P08173 | 0.73% of 360,000 active;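 active = inhibition above its plate's cutoff, the mean inhibition of sample wells plus 3 SD, cut at about 27% in these data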;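 also: 0% = acetylcholine EC80 with DMSO and 100% = DMSO without agonist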
# M5 ag: CHRM5 agonism in calcium assay; P08912; CHO-K1 hM5 cells, Fluo-8 calcium fluorescence; 0% DMSO wells, 100% maximal acetylcholine response; activation, % at 3 µM; 0.19% of 360,000 active; AID 624037;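 active = activation above the run's mean over test compounds plus 3 SD, cut at about 23% in these data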;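 also: signal is peak over basal fluorescence ratio across the kinetic read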
# Target sequence (P08912 whole entry, looked up): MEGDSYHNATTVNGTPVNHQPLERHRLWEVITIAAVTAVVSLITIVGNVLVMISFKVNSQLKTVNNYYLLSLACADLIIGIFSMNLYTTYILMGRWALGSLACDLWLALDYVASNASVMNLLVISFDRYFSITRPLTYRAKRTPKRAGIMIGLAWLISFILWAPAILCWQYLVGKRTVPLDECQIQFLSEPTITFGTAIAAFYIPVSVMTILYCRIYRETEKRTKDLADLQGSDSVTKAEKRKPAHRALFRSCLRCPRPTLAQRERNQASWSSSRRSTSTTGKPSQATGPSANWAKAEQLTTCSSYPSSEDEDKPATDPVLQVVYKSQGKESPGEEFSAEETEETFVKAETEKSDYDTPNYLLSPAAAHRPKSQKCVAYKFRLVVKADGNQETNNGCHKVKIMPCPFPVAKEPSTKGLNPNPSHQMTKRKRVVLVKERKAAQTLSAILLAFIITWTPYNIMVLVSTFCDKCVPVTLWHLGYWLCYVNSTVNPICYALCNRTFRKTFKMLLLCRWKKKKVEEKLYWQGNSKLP
# M4 PAM: potentiates acetylcholine response at human M4 receptor. P08173. CHO-K1 hM4/Gqi5, Fluo-8 calcium fluorescence, ACh EC20; 0% = ACh EC20, 100% = maximal ACh. activation, % at 3 µM. 0.4% of 360,000 active;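 active = activation above its plate's cutoff, the mean activation of sample wells plus 3 SD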
# CHRM4 agonist: agonists of human muscarinic M4 receptor (CHRM4). P08173. CHO-K1 hM4/Gqi5, Fluo-8 calcium fluorescence; vehicle 0%, full acetylcholine response 100%. activation, % at 3 µM. 0.14% of 360,000 active. AID 624127;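 active = activation above the run mean over all test wells plus 3 SD, cut at about 32% in these data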;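 also: peak over basal fluorescence ratio per well then scaled between controls; 0% = DMSO wells and 100% = acetylcholine at EC100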
# M5 PAM: CHRM5 positive allosteric modulation; P08912; CHO-K1 hM5, Fluo-8 calcium, ACh EC20 PAM; 0% = ACh EC20, 100% = ACh EC100; activation, % at 3 µM; 0.3% of 360,000 active;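 active = activation above the run cutoff, the mean activation of all test compounds plus 3 SD, cut at about 18% in these data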
#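 Assay system – human M5 receptor in CHO-K1 cells · Read-out – % activation, ACh-normalized · Technique – Fluo-8 calcium fluorescence · Dosing – single-point, 3 µM nominal · Incubation – Fluo-8 loading 80 min at 37 °C plus 30 min room temperature · Repeats – singlicate, one well per test compound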
# CHRM5 antagonist: antagonists of human muscarinic M5 receptor (CHRM5). CHO-hM5 cells, Fluo-8 calcium fluorescence, ACh EC80. AID 624040. 0.59% of 360,000 active. inhibition, % at 3 µM;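 active = inhibition above a per-plate cutoff, the mean of that plate's test compounds plus 3 SD, cut at about 27% in these data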;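 also: 0% = acetylcholine EC80 with DMSO and 100% = DMSO without agonist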
# * marks the source's active call; other numbers are inactive results.
SMILES,CHRM4 antagonist,M5 ag,M4 PAM,CHRM4 agonist,M5 PAM,CHRM5 antagonist
COc1ccc(NC(=O)/C(C#N)=C\c2ccc(N3CCOCC3)o2)cc1,14.3,120.5*,-21.7,37.0*,-22.9,38.9*
O=C(NCC1CCCO1)c1cccs1 (stereo not drawn),5.5,3.9,35.6*,0.6,2.1,-6.0
CCOC(=O)c1cnc2c(C)cccc2c1NCCCN1CCOCC1,-1.8,-2.0,20.2*,3.6,2.0,4.7
CCOc1nc(Nc2ccc(Cl)cc2)nc(OCC)n1,-3.7,-7.0,-1.4,-2.7,1.6,0.1
Cn1cc(CN2CCCCC2C(=O)Nc2ccc(-n3cccn3)cc2)cn1 (stereo not drawn),1.2,-6.7,-0.3,0.3,-6.6,27.3*
Cc1c(C(=O)c2ccc(Cl)cc2[N+](=O)[O-])c2ccccn2c1CCC#N,-2.5,3.2,15.9,2.7,19.3*,8.4
Cc1ccc2nc(SCC(=O)NCC3CCCO3)c(C#N)cc2c1 (stereo not drawn),-2.0,-3.9,4.4,0.0,2.4,-13.5
OCC[C@H]1C[C@@H](O)[C@H](O)[C@@]2(Cc3ccccc3CCO2)O1,5.7,0.3,5.6,2.0,-2.0,10.6
O=c1cc(-c2ccc(O)cc2)oc2ccccc12,-6.2,2.8,-2.2,1.5,-7.0,5.3
CC(C)c1ccc(CN(C(=O)c2cccs2)C2CCS(=O)(=O)C2)cc1 (stereo not drawn),1.1,-4.6,-4.9,1.3,-2.3,10.8
CNc1ccc(Br)cc(C(=O)/C=C/c2ccc(OC)cc2OC)c1=O,-12.9,1.3,2.6,-0.1,-4.7,-6.5
O=C(CCC1CCCC1)NCc1cccs1,21.5,-1.6,19.9*,0.3,2.2,-0.7
O=[N+]([O-])c1ncccc1Oc1nc(-c2cccnc2)nc2ccccc12,0.9,-0.9,-6.0,0.8,-7.8,7.4
COc1cc(CNc2ncnc3c2ncn3[C@H]2CN(Cc3cc(OC)c(OC)c(OC)c3)C[C@@H](CO)O2)cc(OC)c1OC,-21.4,-1.4,22.2*,-0.4,1.5,-11.9
COc1ccc(C(=O)OC2CCN(C)CC2)cc1,-14.8,-6.7,30.8*,1.1,4.0,-11.3
CCN1C(=O)[C@H]2[C@@H](c3ccc(OC)cc3)N3C(=O)CN(CCOC)C(=O)[C@@]3(C)[C@H]2C1=O,3.9,-0.6,2.0,0.4,0.1,9.9
CC(C)c1ccc(NC2CCCN(C(=O)CCN3CCCC3=O)C2)cc1 (stereo not drawn),-2.4,-1.1,-2.6,1.0,3.6,0.9
CCOC(=O)Cc1csc(NC(=O)CSc2nc3sc(C(=O)O)c(C)c3c(=O)[nH]2)n1,9.9,3.7,3.6,0.3,-0.1,1.2
CCOC(=O)c1c(NC(=O)CSc2nnc(-c3ccco3)o2)sc(C(C)=O)c1C,-0.6,1.3,0.0,1.9,0.2,-6.1
C[C@@H]1COc2cc(N3CCN(Cc4ccccc4F)CC3)ccc2S(=O)(=O)N1,-10.7,-0.7,8.8,5.9,-2.0,0.4
CC(=O)c1ccc(S(=O)c2ccccc2)cc1 (stereo not drawn),-3.2,-4.8,33.7*,1.8,1.9,0.3
CC1CCC/C(=N/Nc2ccc([N+](=O)[O-])cc2[N+](=O)[O-])C1 (stereo not drawn),-9.3,1.5,11.6,3.3,-3.7,-0.3
Cc1ccc(N=N/C(=C\O)C(=O)c2ccc(Cl)cc2)cc1,-8.1,-0.1,15.5,0.1,9.6,-6.7
CN(C)CCCN(C(=O)c1cccs1)c1nc(-c2ccccc2)cs1,28.1*,-4.9,-23.6,5.4,-17.8,21.1
CSc1sc(C(=O)NCC2CC2)c(-c2cccs2)c1C#N,-0.8,0.6,16.6*,6.2,5.3,-4.5
SMILES,CHRM4 antagonist,M5 ag,M4 PAM,CHRM4 agonist,M5 PAM,CHRM5 antagonist
Cc1cccc(C)c1NC(=O)[C@@]1(CC(=O)O)CC(/C=C/c2ccccc2)=NO1,-23.4,-4.5,14.0*,3.2,0.9,-3.7
O=C(Cn1nnc2c(cnn2-c2ccc(F)cc2)c1=O)OC1CCCCC1,-15.3,-4.0,-3.6,6.4,6.2,-0.8
COc1ccc(NC(=O)c2cn(-c3ccccc3)nc2-c2ccncc2)cc1,1.2,-4.2,0.4,3.4,-6.7,5.3
CN(C)CCNC(=S)Nc1ccc(Cl)cc1,-3.0,-6.8,6.2,1.5,-0.1,8.9
CN1CCN(C2=Cc3ccccc3Sc3cc(F)c(Cl)cc32)CC1,28.7*,-12.5,-18.8,4.0,-29.0,14.9
CC(C)CN(C(=O)COc1cccc(-n2cnnn2)c1)C1CCS(=O)(=O)C1 (stereo not drawn),-14.7,-4.4,16.7,1.3,-1.9,-8.4
COc1ccc(C(=O)Cn2nnc(-c3ccccc3NC(=O)C3CCCCC3)n2)cc1,3.5,-2.7,-2.0,-0.2,4.1,2.6
S=C(Nc1cccc2ccccc12)NN1CCCCCC1,34.8*,-9.7,-16.9,-1.2,-27.1,8.9
COc1ccc(C(=O)/C=C2\C(=O)Nc3ccc(Br)cc32)cc1,26.6*,13.6,-8.7,5.4,5.0,11.6
O=C(Cc1ccsc1)NCc1ccccc1F,3.8,-2.8,0.2,0.7,7.7,-14.6
CCOC(=O)c1c(NC(=O)CSc2nnc(-c3cccnc3)n2Cc2ccco2)sc(C)c1C,4.4,-10.4,8.4,-0.6,18.7*,-10.3
CC(=O)c1cccc(NC(=O)/C(=C\c2cccnc2)NC(=O)c2ccccc2)c1,29.1*,0.0,-12.5,0.4,-3.3,13.2
CN1CCC(=C2c3ccccc3CCc3sccc32)CC1,99.2*,0.2,-17.4,5.0,-18.2,98.8*
CCN1CCN(c2ccc(S(=O)(=O)N3CCCCC3)cc2NC(=O)Cc2ccc(Cl)c(Cl)c2)CC1,20.7,28.1*,-15.4,53.9*,-16.9,20.3
CCC(c1ccccc1)c1noc(CCN(CC)CC)n1 (stereo not drawn),59.4*,-2.6,-14.4,1.1,-19.1,58.5*
CCOc1ccc(NC(=O)C2CCC(C)(C(=O)O)C2(C)C)cc1 (stereo not drawn),2.1,0.3,2.4,0.5,-4.0,1.8
CSc1ccc(CCNC(=O)CN2C(=O)c3cccnc3Oc3ccc(C)cc32)cc1,32.9*,0.4,-7.1,15.1,-10.4,24.9
CCN(CCNC(=O)C1CCCN(S(=O)(=O)c2cnc[nH]2)C1)c1ccccc1 (stereo not drawn),0.8,0.4,6.0,1.4,-5.1,0.1
